Data on two compounds can be found in ChEMBL document CHEMBL1129251 (J Med Chem, 1996).

The IC50 is the concentration needed to halve the response being measured. A word on the Ki: it is a dissociation constant, usually derived from enzyme kinetics or from competition with a known ligand.

Experiment [1] concerns the target T1, Adrenergic receptor alpha-2 (Homo sapiens, UniProt P08913+P18825+P18089).
T1 sequence (P08913 whole entry): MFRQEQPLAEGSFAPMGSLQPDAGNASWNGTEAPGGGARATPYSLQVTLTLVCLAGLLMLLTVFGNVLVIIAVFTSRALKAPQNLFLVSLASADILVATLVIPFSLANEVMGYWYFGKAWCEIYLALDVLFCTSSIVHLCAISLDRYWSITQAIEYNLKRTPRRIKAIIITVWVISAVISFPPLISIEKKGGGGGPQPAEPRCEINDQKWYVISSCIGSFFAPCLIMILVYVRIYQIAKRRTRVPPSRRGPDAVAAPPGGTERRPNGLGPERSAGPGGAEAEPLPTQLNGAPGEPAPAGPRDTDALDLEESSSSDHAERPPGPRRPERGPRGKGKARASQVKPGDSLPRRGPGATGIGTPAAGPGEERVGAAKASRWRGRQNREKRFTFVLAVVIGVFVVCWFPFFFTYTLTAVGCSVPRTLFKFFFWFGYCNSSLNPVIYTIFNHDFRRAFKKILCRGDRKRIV
T1 sequence (P18825 whole entry): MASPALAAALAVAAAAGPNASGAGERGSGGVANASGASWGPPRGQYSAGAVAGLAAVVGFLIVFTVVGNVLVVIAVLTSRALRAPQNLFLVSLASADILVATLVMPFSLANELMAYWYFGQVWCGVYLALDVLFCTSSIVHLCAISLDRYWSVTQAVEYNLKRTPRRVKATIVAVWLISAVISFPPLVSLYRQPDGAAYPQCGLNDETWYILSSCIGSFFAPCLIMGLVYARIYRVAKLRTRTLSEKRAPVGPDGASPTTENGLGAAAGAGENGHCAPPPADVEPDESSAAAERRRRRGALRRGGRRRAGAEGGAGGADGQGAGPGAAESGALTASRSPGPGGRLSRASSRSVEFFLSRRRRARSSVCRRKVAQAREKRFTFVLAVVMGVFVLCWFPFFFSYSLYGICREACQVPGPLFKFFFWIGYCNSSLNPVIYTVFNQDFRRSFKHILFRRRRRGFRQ
T1 sequence (P18089 whole entry): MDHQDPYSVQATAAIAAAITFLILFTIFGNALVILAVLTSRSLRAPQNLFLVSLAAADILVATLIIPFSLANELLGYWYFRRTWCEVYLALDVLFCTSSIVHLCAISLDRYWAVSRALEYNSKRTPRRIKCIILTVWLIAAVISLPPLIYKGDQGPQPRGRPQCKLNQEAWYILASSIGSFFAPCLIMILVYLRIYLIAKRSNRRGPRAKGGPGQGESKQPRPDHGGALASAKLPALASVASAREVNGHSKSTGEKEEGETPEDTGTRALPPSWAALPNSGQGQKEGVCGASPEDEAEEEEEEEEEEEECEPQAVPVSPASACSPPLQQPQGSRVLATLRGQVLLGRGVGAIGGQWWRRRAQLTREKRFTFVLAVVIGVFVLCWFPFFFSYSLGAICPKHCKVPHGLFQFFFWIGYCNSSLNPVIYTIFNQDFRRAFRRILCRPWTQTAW
Put plainly: Antagonistic activity against Alpha-2 adrenergic receptor in human blood platelets. It counts as functional, tissue-based. In a few lines:
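Human platelet-rich plasma pretreated with 1 mM aspirin. Inhibitor at various concentrations added 1 min before epinephrine (30-100 µM). Primary-wave aggregation measured; IC50 is the molar 50% inhibitory concentration.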

Experiment [2] concerns the target T2, Adrenergic receptor alpha-2 (Rattus norvegicus, UniProt P22086+P19328+P22909).
T2 sequence (P22086 whole entry): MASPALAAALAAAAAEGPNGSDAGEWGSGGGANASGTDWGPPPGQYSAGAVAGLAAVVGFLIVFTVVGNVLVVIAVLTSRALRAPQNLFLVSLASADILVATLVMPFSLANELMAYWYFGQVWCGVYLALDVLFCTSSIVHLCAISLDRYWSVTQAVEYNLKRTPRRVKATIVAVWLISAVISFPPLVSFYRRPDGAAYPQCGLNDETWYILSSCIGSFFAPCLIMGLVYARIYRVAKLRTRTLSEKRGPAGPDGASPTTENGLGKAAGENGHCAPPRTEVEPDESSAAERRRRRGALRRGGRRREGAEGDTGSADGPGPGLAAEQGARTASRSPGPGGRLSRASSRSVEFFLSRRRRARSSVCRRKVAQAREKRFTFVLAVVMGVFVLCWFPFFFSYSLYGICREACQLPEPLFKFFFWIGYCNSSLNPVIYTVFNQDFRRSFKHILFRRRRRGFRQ
T2 sequence (P19328 whole entry): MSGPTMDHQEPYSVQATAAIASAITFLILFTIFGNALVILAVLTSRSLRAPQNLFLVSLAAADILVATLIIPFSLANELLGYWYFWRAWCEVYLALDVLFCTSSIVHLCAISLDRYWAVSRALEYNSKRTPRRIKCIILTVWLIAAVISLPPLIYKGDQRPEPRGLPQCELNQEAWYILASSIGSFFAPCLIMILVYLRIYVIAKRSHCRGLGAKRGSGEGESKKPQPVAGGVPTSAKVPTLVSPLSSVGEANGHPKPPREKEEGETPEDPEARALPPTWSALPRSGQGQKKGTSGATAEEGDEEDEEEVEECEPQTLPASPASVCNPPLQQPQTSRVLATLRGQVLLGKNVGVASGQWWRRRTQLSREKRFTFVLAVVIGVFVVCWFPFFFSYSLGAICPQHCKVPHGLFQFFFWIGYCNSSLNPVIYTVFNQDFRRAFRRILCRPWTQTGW
T2 sequence (P22909 whole entry): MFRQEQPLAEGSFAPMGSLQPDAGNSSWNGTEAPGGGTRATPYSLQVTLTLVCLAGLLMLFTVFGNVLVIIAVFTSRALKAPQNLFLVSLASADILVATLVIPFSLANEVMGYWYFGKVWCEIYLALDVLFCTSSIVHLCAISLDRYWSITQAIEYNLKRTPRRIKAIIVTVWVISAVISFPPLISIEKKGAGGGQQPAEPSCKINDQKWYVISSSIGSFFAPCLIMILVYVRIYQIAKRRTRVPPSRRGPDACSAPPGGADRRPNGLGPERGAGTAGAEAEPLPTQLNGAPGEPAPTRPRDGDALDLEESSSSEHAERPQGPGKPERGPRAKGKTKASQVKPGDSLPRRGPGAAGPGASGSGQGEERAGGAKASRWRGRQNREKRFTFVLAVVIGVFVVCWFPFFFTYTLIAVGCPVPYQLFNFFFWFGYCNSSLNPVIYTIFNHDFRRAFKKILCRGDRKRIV
Briefly: Alpha-2 adrenergic receptor binding affinity was tested against membrane preparations of rat brain. In a few lines: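 Rat frontal cortex membranes at about 500 µg/mL protein, labelled with [3H]rauwolscine in Tris buffer pH 7.4 containing 10 mM EDTA. Nonspecific binding set by 10 µM phentolamine. 30 °C for 30 min, then filtration and scintillation counting, in triplicate.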

For the compound `CC(c1c[nH]cn1)c1cccc2ccccc12` (configuration not stated), the IC50 in experiment [1] was determined as 4300 nM.
Compound `c1ccc2c3c(ccc2c1)CCCC3c1c[nH]cn1` (configuration not stated) registered a Ki in experiment [2] of 1449 nM.
